# Measurements as given in ChEMBL document CHEMBL5053496, “Antibacterial sulfonimidamide-based oligopeptides as type I signal peptidase inhibitors: Synthesis and biological evaluation” (Eur J Med Chem, 2021).
# Legend:
# [1] = Hemolytic activity against human RBC assessed as hemolysis measured after 45 mins; format: ADME, tissue-based, Erythrocyte; settings: red blood cells (RBC), read-out: Activity
# How it was run: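 Human RBCs from heparinized blood, washed three times in Tyrode buffer pH 7.4. Final 100 µM compound, 1% DMSO, 50% RBC; 37 °C, 45 min, shaking 250 rpm. Cells spun off, supernatant hemoglobin read at 540 nm. Percent hemolysis relative to 2% Triton X-100 full lysis and buffer-only negative control.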
# Escherichia coli [2] = test: Antibacterial activity against Escherichia coli D22 mutant assessed as inhibition of bacterial growth measured after 16 to 20 hrs; format: functional; settings: time 16-20 hrs
# How it was run: (§1)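 MIC read visually as the lowest concentration giving complete growth inhibition to the unaided eye, with medium-only wells as the control.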
# HepG2 = test: Cytotoxicity against human HepG2 cells assessed as reduction in cell viability measured after 72 hrs by fluorometric assay; format: cell-based; settings: HepG2, 72 h
# How it was run: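 HepG2 cells grown with L-glutamine 2 mM, passaged twice weekly, used up to 20 passages. Seeded at 1000 cells/well in 384-well plates, exposed 72 h. Fluorescence read-out; survival index (%) = test-well fluorescence as percent of control cultures, blanks subtracted. Assay accepted if control signal-to-noise >10, CV <30%, bortezomib positive control SI <5%.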
# [3] = Inhibition of Escherichia coli LepB using dabcyl-VEVGGTATA GFSPRGLE-EDANS and dabcyl-KLTGFTVKPVQAIA GYEILE-EDANS-OH as substrates preincubated for 10 mins followed by substrate addition by FRET assay
# How it was run: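 FRET assay with recombinant E. coli LepB, final about 50 nM. Enzyme pre-incubated with inhibitor 10 min at 22 °C, then substrate added at 8 µM. Linear fluorescence increase from cleavage followed at 22 °C for 2 h. IC50 from non-linear regression of sigmoidal rate vs. inhibitor concentration curves.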
# Escherichia coli [4] = test: Antibacterial activity against wild type Escherichia coli ATCC 25922 assessed as inhibition of bacterial growth measured after 16 to 20 hrs; format: functional; settings: time 16-20 hrs
# How it was run: (§2)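 Read visually as complete growth inhibition by the unaided eye, with medium-only wells as control.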
# Pseudomonas aeruginosa [5] = test: Antibacterial activity against wild type Pseudomonas aeruginosa PAO1 assessed as inhibition of bacterial growth measured after 16 to 20 hrs; format: functional; settings: time 16-20 hrs; how it was run: as §2
# Acinetobacter baumannii = test: Antibacterial activity against Acinetobacter baumanii ATCC 19606 assessed as inhibition of bacterial growth measured after 16 to 20 hrs; format: functional; settings: ATCC 19606 = CIP 70.34 = JCM 6841, time 16-20 hrs; how it was run: as §2
# Staphylococcus aureus = test: Antibacterial activity against staphylococcus aureus ATCC 29213 assessed as inhibition of bacterial growth measured after 16 to 20 hrs; format: functional; settings: time 16-20 hrs; how it was run: as §2
# Pseudomonas aeruginosa [6] = test: Antibacterial activity against efflux pump deficient Pseudomonas aeruginosa PAO750 assessed as inhibition of bacterial growth measured after 16 to 20 hrs; format: functional; settings: time 16-20 hrs; how it was run: as §2
# Klebsiella pneumoniae = test: Antibacterial activity against wild type Klebsiella pneumoniae ATCC 13883 assessed as inhibition of bacterial growth measured after 16 to 20 hrs
# Escherichia coli [7] = test: Antibacterial activity against Escherichia coli harboring tolC efflux defective mutant assessed as inhibition of bacterial growth measured after 16 to 20 hrs; format: functional; settings: time 16-20 hrs; how it was run: as §1
SMILES,hemolysis at 0.75 h [1],MIC (Escherichia coli [2]),IC50 (HepG2),IC50 [3],MIC (Escherichia coli [4]),MIC (Pseudomonas aeruginosa [5]),MIC (Acinetobacter baumannii),MIC (Staphylococcus aureus),MIC (Pseudomonas aeruginosa [6]),MIC (Klebsiella pneumoniae),MIC (Escherichia coli [7])
CCCCCCc1ccc(-c2ccc(S(=O)(=NCCN)N3CCC[C@H]3C(=O)N[C@H](C(=O)N[C@@H](C)C(=O)NC(CC(N)=O)C(=O)N[C@@H](C)B3O[C@@H]4C[C@H]5C[C@H](C5(C)C)[C@]4(C)O3)[C@@H](C)O)cc2)cc1 (stereo not given in full),5.32%,8 µg/mL,5200 nM,133 nM,64 µg/mL,> 64 µg/mL,64 µg/mL,< 1 µg/mL,> 64 µg/mL,> 64 µg/mL,16 µg/mL
CCCCCCCCCCCCS(=O)(=O)N1CCC[C@H]1C(=O)N[C@H](C(=O)N[C@@H](C)C(=O)NC(CC(N)=O)C(=O)N[C@@H](C)B1O[C@@H]2C[C@H]3C[C@H](C3(C)C)[C@]2(C)O1)[C@@H](C)O (mixture of isomers),0.1%,16 µg/mL,1200 nM,56 nM,> 64 µg/mL,> 64 µg/mL,> 64 µg/mL,< 1 µg/mL,32 µg/mL,> 64 µg/mL,8 µg/mL
CCCCCCc1ccc(-c2ccc([S@@](=N)(=O)N3CCC[C@H]3C(=O)N[C@H](C(=O)N[C@@H](C)C(=O)NC(CC(N)=O)C(=O)N[C@@H](C)B3O[C@@H]4C[C@H]5C[C@H](C5(C)C)[C@]4(C)O3)[C@@H](C)O)cc2)cc1 (mixture of isomers),0.35%,32 µg/mL,2990 nM,1110 nM,> 64 µg/mL,> 64 µg/mL,> 64 µg/mL,4 µg/mL,> 64 µg/mL,> 64 µg/mL,4 µg/mL
CCCCCCc1ccc(-c2ccc([S@](=N)(=O)N3CCC[C@H]3C(=O)N[C@H](C(=O)N[C@@H](C)C(=O)NC(CC(N)=O)C(=O)N[C@@H](C)B3O[C@@H]4C[C@H]5C[C@H](C5(C)C)[C@]4(C)O3)[C@@H](C)O)cc2)cc1 (mixture of isomers),2.15%,8 µg/mL,2950 nM,1070 nM,> 64 µg/mL,> 64 µg/mL,> 64 µg/mL,4 µg/mL,> 64 µg/mL,> 64 µg/mL,4 µg/mL
CCCCCCc1ccc(-c2ccc(S(=O)(=O)N3CCC[C@H]3C(=O)N[C@H](C(=O)N[C@@H](C)C(=O)NC(CC(N)=O)C(=O)N[C@@H](C)B3O[C@@H]4C[C@H]5C[C@H](C5(C)C)[C@]4(C)O3)[C@@H](C)O)cc2)cc1 (mixture of isomers),14.5%,> 64 µg/mL,580 nM,71 nM,> 64 µg/mL,> 64 µg/mL,> 64 µg/mL,> 64 µg/mL,> 64 µg/mL,> 64 µg/mL,> 64 µg/mL
